# Screening results from PubChem.
# ALR inh = blocks human ALR sulfhydryl oxidase activity | P55789 | purified ALR, DTT oxidation, H2O2 HRP-luminol luminescence | inhibition, % (no concentration beside the values) | hit rate 3.8% among 290,000;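 active = mean replicate inhibition above about 79%, with every replicate also reaching it, limit read from the data; inconclusive = only one of the two criteria met; inactive = mean below limit and not every replicate reaching it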
# Target sequence (P55789 whole entry, looked up): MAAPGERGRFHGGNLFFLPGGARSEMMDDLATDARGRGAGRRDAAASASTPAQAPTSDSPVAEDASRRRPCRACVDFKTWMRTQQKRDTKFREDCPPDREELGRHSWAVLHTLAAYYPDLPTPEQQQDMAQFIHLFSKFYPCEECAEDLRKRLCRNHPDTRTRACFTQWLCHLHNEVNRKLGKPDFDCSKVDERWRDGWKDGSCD
# HCV core dimer = blocks dimerization of HCV core protein; TR-FRET GST/Flag-core106 dimerization, 1536-well; inhibition, % at 5 µM; hit rate 0.33% among 300,000; AID 1899;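 active = inhibition above the mean of all tested compounds plus 3 SD, set per screening campaign, cut at about 45% in these data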
#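 test system = GST/Flag-tagged HCV core106 proteins | probe or stimulus = Eu donor and XL665 acceptor anti-tag antibodies | times = compound-protein-antibody incubation 4 h at 22.5 °C | signal = TR-FRET, excitation 340 nm, emission 617 and 671 nm | measure = percent inhibition of core106 dimerization signal | controls = wells lacking GST-core106 and wells with excess unlabelled core106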
# AI-2 QS mod = modulators of Vibrio harveyi AI-2 quorum sensing system | hit rate 0.4% among 300,000 | activity change, % at 7.5 µM | AID 2094 | Vibrio harveyi JMH597 AI-2 luminescence/OD600 ratio, 9 h; active compounds read low; strain lacks LuxN and CqsS sensors; 0 = neutral-control median; in the data active = activity change below about -75%, passing the limit was not always enough; inconclusive = no clear call, values can overlap the other calls;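 also: luminescence divided by OD600 gain over 9 h not by final OD600 alone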
# HSF1 activator = increases HSF-1 driven luciferase reporter signal; NIH3T3-HGL HSF-1 luciferase reporter, MG132, 8 h; 100% = twice DMSO control signal; activation, % at 9 µM; hit rate 1.7% among 300,000; AID 504408;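 active = mean replicate activation of at least 50% with a set share of replicates each reaching 50%; inconclusive = only one of those two conditions met; inactive = mean below 50% and too few replicates reaching it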;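 also: 0% = median of the neutral control wells and 100% = twice that signal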
# HSF1 inh = HSF1 inhibition | NIH3T3-HGL HSE-luciferase, MG132-induced, luminescence 8 h; active compounds read low | hit rate 0.77% among 300,000 | activity change, negative = inhibition, % at 7.5 µM (by protocol) | AID 2098;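 active = more than half of replicate wells show activity change below -50%, luminescence cut by over half; inconclusive = some wells, but at most half, below -50%; inactive = no replicate well below -50%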;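 also: luciferase reports HSF-1 transcriptional activity via heat shock element; 0% = median of DMSO wells and -100% = zero luminescence signal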
# PHOSPHO1 inh = blocks human PHOSPHO1 phosphatase activity | Q8TCT1 | recombinant PHOSPHO1, absorbance phosphatase assay | inhibition, % at 13.3 µM | hit rate 1.1% among 290,000; in the data active = inhibition above about 60%
# Target sequence (Q8TCT1 whole entry, looked up): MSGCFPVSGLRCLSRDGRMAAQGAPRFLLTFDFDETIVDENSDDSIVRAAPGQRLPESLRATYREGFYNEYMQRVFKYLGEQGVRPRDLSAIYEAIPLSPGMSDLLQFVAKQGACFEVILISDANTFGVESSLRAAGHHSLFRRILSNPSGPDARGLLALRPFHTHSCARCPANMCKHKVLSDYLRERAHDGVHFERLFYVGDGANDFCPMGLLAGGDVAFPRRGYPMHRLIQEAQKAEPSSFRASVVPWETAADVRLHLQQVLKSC
# * marks the source's active call; other numbers are inactive results; ? = inconclusive; / = no result given. A selection: hits, their analogues and other compounds. The true share with any hit is near 6.8%.
SMILES,ALR inh,HCV core dimer,AI-2 QS mod,HSF1 activator,HSF1 inh,PHOSPHO1 inh
Cn1ccnc1P(=S)(c1nccn1C)c1nccn1C,-2,0,14,4,-8,28
COC(=O)C1=C(c2ccc(OC)c(OC)c2)C[C@@H]2CC[C@H]1N2C(=O)NCC1CC1,0,/,/,/,/,/
COC(=O)C1=C(c2cccc(C#N)c2)C[C@@H]2CC[C@H]1N2C(=O)NC1Cc2ccccc2C1,-8,/,/,/,/,/
O=c1[nH]c(=S)[nH]c(O)c1N=Nc1ccc(SC(F)F)cc1,98*,-10,18,?,31,41
O=C(O)CCn1cc(C=C2C(=O)NC(=S)NC2=O)c(-c2ccccc2)n1,87*,2,15,-52,-35,43
Clc1ccccc1CN1CCN(c2cccc3[nH]ccc23)CC1,97*,-7,-7,-3,0,29
Cc1cc(N=Nc2ccccc2C)ccc1N,86*,-8,12,17,17,/
O=C(O)CCn1cc(C=C2C(=O)NC(=S)NC2=O)c(-c2cc3ccccc3oc2=O)n1,/,/,33,2,-4,28
CC/C(=N\NC(=O)c1ccccc1)c1c(O)n(C2CCCCC2)c(=O)[nH]c1=O,61,-3,/,13,9,15
CN(C)[C@@H]1C(=O)C(C(N)=O)=C(O)[C@@]2(O)C(=O)C3=C(O)c4c(O)cccc4[C@@](C)(O)C3C[C@@H]12 (stereo partly drawn),-1,-6,-64,2,-2,/
COc1cc(/C=C(/C)[N+](=O)[O-])ccc1OCc1ccccc1Cl,3,23,27,128*,117,-2
CC(=O)Nc1ccccc1C(=O)OCC(=O)c1ccccc1Cl,-12,6,8,33,23,0
COc1ccccc1N1CCN(Cc2ccccc2Cl)CC1,/,-2,-3,-5,-3,-5
COc1ccccc1-n1c(O)c(/C=N/NC(=S)Nc2ccccc2)c(=O)[nH]c1=S,92*,6,0,-5,-7,20
CCN(CC)c1ccc(N=Cc2c(O)n(-c3ccccc3)c(=O)[nH]c2=O)cc1,81*,6,42,4,5,8
COCCNC(=O)Cn1cc(/C=C2\C(=O)NC(=O)N(c3cccc(C)c3C)C2=O)c2ccccc21,92*,-1,8,13,-1,28
COc1ccc(-n2c(/C=C/c3ccc(O)c(OC)c3)nc3ccccc3c2=O)cc1,12,4,37,26,23,27
CCCCn1c(NC(=O)c2ccco2)c(C(=O)OCC)c2nc3ccccc3nc21,63,-3,-6,71*,58,-7
COc1c(C=C2C(=O)NC(=O)NC2=O)c(CCN(C)C(=O)c2ccccc2)cc2c1OCO2,96*,0,18,-13,-1,29
C[N+](C)(N)CCOC(=O)C(O)(c1ccccc1)C1CCCCC1 (stereo not drawn),1,-2,20,-14,-7,/
Cc1ccc(CC2C(=O)N(C)C(=O)N(C)C2=O)s1,12,-2,8,-4,-3,-8
Nc1ccc(N2CCN(Cc3ccccc3Cl)CC2)c(Cl)c1,89*,-5,-17,11,-6,9
O=C1CC(N2CC=C(c3ccc(F)cc3)CC2)C(=O)N1c1ccc(F)cc1 (stereo not drawn),-8,2,11,-78,-71*,23
CSC(=Nc1ccccc1)c1c(O)n(C)c(=O)n(C)c1=O,-4,0,20,3,-3,51
COc1ccc(-n2c(-c3ccc(C)cc3)nc3ccccc3c2=O)cc1,-4,0,20,11,4,2
SMILES,ALR inh,HCV core dimer,AI-2 QS mod,HSF1 activator,HSF1 inh,PHOSPHO1 inh
CCc1c(-c2ccccc2)nc2ccccc2c1C(=O)N1CCC2(CC1)OCCO2,0,5,21,-13,-3,18
CCNc1ccc(P(=S)(N(C)C)N(C)C)cc1,99*,1,1,14,7,-7
Cc1cccc(N2C(=O)NC(=O)/C(=C/c3ccc(N4CCOCC4)cc3)C2=O)c1,97*,-2,19,-4,-9,-20
O=C1NC(=O)N(Cc2ccccc2)C(=O)/C1=C/C=C/c1ccco1,98*,11,1,-1,4,45
CC1CCC(NC(=O)CNC(=S)N2CC3CC(C2)c2cccc(=O)n2C3)CC1 (stereo not drawn),/,-3,23,11,-1,1
CCOc1ccccc1-n1c(O)c(C=Nc2ccc(N(CC)CC)cc2)c(=O)[nH]c1=O,70,0,43,-16,-18,13
c1cc2c(cc1NC1=NCCO1)CCCC2,/,/,/,2,2,/
CC(=O)Nc1ccccc1OP1(=O)COc2ccccc2OC1,81*,0,-2,4,-11,11
Cc1ccc(N)c(C(=O)c2ccccc2)c1,3,1,-3,21,14,53
Cc1ccc(/C=C2/Sc3ccc(C(=O)N4CCC5(CC4)OCCO5)cc3NC2=O)cc1,-3,-3,-9,-3,0,40
COC(=O)C1=C(c2ccc(-c3ccccc3)c(F)c2)C[C@@H]2CC[C@H]1N2C(=O)NCCCOC(C)C,-4,/,/,/,/,/
Clc1ccccc1CN1CCN(c2ccccc2)CC1,99*,2,33,2,-10,5
CN(C)CCN(C(=O)COc1ccc(Cl)cc1)c1nc2cc3c(cc2s1)OCO3,5,-9,21,5,-1,63*
CCOC(=O)c1cc(CC)sc1/N=C/C1C(=O)NC(=S)NC1=O,97*,2,16,-4,-7,-27
CCC1(NS(=O)(=O)c2ccc(N)cc2)C(=O)N(C)C(=O)N(C)C1=O,/,/,/,-7,-7,/
CCN(CC)c1ccc(CC2C(=O)N(C)C(=O)N(C)C2=O)cc1,99*,-3,13,-10,-7,7
Nc1nonc1C(=O)N/N=C/c1ccc([N+](=O)[O-])o1,-21,-3,-84*,32,12,-5
COc1ccc(-c2nc3ccccc3c(=O)n2-c2cccnc2)cc1,1,7,5,-76,-69*,24
COC(=O)Cn1cc(C=C2C(=O)NC(=O)NC2=O)c2ccccc21,6,-1,4,19,-13,29
COC(=O)C1=C(c2ccc(OC(F)(F)F)cc2)C[C@@H]2CC[C@H]1N2C(=O)NCc1cc(C)oc1C(F)(F)F,-1,/,/,/,/,/
Cn1c(O)c(C(=Nc2ccccc2)SCc2ccccc2Cl)c(=O)n(C)c1=O,96*,-5,5,2,-5,-6
